In ChEMBL document CHEMBL1126685, “Bronchodilator activity of xanthine derivatives substituted with functional groups at the 1- or 7-position” (J Med Chem, 1993):
pEC50, pKi: −log10 of the molar value.

Legend:
Cavia porcellus [1] = species: Cavia porcellus; assay: Effective concentration required in vitro for heart stimulation (right atrium) in guinea pig; type: functional; conditions: Cardiac atrium
Method in brief: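 Isolated right atrium of male Hartley guinea pigs, 25 °C Krebs-Henseleit gassed 95% O2–5% CO2, 0.5 g tension; cumulative concentrations; beating rate via cardiometer triggered by isometric contraction. EC15 = concentration raising rate 15% above unstimulated; 3–5 experiments.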

[2] = Bronchoselectivity expressed as ratio of stimulatory activity in the right atrium (EC15) to relaxant activity in the tracheal muscle (EC50); type: functional, Cardiac atrium
[3] = target: Adenosine A2 receptor (guinea pig); assay: Binding affinity against adenosine A2 receptor of striatal membrane using [3H]CGS-21680 as a radioligand
Adenosine receptor A1 = target: T1, Adenosine receptor A1 (Cavia porcellus, UniProt P47745); assay: Binding affinity against adenosine A1 receptor of cerebral cortex using [3H]CPX as a radioligand; type: tissue-based
T1 sequence (P47745 whole entry): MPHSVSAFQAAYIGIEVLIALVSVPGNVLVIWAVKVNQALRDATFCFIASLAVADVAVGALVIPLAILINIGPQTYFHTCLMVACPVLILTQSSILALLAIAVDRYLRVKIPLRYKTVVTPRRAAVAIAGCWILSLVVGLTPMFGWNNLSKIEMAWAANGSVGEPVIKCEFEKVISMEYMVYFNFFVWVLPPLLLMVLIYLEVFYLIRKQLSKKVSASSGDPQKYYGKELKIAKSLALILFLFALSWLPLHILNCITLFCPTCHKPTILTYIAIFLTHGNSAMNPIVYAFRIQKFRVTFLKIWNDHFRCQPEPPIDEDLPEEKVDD

Cavia porcellus [4] = species: Cavia porcellus; assay: Effective concentration required in vitro for tracheal muscle (from male Hartley guinea pigs) relaxation; type: functional; conditions: Trachea
Method in brief: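 Tracheal ring chains from male Hartley guinea pigs (300–500 g), 37 °C Krebs-Henseleit pH 7.4, 95% O2–5% CO2, 0.5 g tension, spontaneous tone; cumulative compound addition, isotonic recording.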

Cavia porcellus [5] = assay: Positive chronotropic effect, 15% increase in heart rate of male Hartley guinea pigs on intraduodenal administration (mean of 3-5 animals); type: functional
Method in brief: (§1)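 Urethane-anesthetized (1.5 g/kg ip), ventilated male Hartley guinea pigs; compound suspended in 0.5% carboxymethylcellulose given intraduodenally 5 min before iv acetylcholine 40 μg/kg (jugular, every 15 min, after three stable responses); Konzett–Rossler overflow bronchospasm and carotid-pulse heart rate followed 110 min.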

[6] = target: cyclic AMP phosphodiesterase (guinea pig); assay: Inhibition of cyclic AMP-phosphodiesterase ( PDE) in the supernatant of tracheal muscle homogenate
[7] = Bronchoselectivity expressed as ratio of positive chronotropic action (ED15) to bronchodilator action (ED50)
Cavia porcellus [8] = assay: Bronchodilatory effect, 50% inhibition of spasmogen-induced response in male Hartley guinea pigs on intraduodenal administration; type: functional; method in brief: as §1

Ki [3]: 3.2 µM
pKi (Adenosine receptor A1): 7.22
pEC50 (Cavia porcellus [4]): 6.70
Ki [6]: 14.6 µM
Selectivity [7]: 6
Compound: C=CCCn1c(=O)c2[nH]cnc2n(CCC)c1=O
EC15 (Cavia porcellus [1]): 4.5 µM
Selectivity [2]: 22.5
ED15 (Cavia porcellus [5]): 11 mg/kg
ED50 (Cavia porcellus [8]): 1.84 mg/kg
